Results taken from ChEMBL document CHEMBL3769383, “Cefsulodin Inspired Potent and Selective Inhibitors of mPTPB, a Virulent Phosphatase from Mycobacterium tuberculosis” (ACS Med Chem Lett, 2015).
Calls of active or inactive are those of the source. The calls are words filed in the database; no cut-off is given here.

Legend:
[1] = Inhibition of Mycobacterium tuberculosis PTPB expressed in Escherichia coli BL21/DE3 cells using pNPP as substrate after 5 mins by spectrophotometry
[2] = Reversible competitive inhibition of Mycobacterium tuberculosis PTPB expressed in Escherichia coli BL21/DE3 cells using pNPP as substrate after 5 mins
BL21-DE3 = assay: Inhibition of Mycobacterium tuberculosis PTPB expressed in Escherichia coli BL21/DE3 cells using pNPP as substrate at 200 uM after 5 mins by spectrophotometry
In short: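 Single-point screen: the test compound is present at 200 μM in the assay (a compound concentration, not a substrate level). The read-out is phosphatase-catalysed hydrolysis of para-nitrophenyl phosphate.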

SMILES | IC50 [1] | Ki [2] | inhibition (BL21-DE3)
NC(=O)C(c1ccccc1)S(=O)(=O)O (centres undefined) | 180 µM | 73.4 µM | 
CC(=O)OCC1=C(C(=O)O)N2C(=O)[C@@H](N)[C@H]2SC1 |  |  | inactive
NC(=O)c1ccncc1 |  |  | inactive
